ChEMBL document CHEMBL1127066, “Discovery and structure-activity relationship of a series of 1-carba-1-dethiacephems exhibiting activity against methicillin-resistant Staphylococcus aureus” (J Med Chem, 1993)

Experiments:
[1] = system: Staphylococcus aureus; assay: In vitro antimicrobial activity against Staphylococcus aureus X400 strain; format: functional
[2] = system: Staphylococcus aureus; assay: In vitro antimicrobial activity against Staphylococcus aureus S13E strain; format: functional
[3] = system: Pseudomonas aeruginosa; assay: Antimicrobial activity against Pseudomonas PS18 strain; format: functional
[4] = system: Enterobacter cloacae; assay: In vitro evaluation of antimicrobial activity against Enterobacter cloacae EB5 strain; format: functional
[5] = system: Escherichia coli; assay: In vitro evaluation of antimicrobial activity against Escherichia coli EC14 strain; format: functional
[6] = system: Staphylococcus epidermidis; assay: In vitro antimicrobial activity against Staphylococcus epidermidis 270 strain; format: functional
[7] = system: Streptococcus pneumoniae; assay: In vitro antimicrobial activity against Streptococcus pneumoniae PARK strain; format: functional
[8] = system: Haemophilus influenzae; assay: In vitro antimicrobial activity against Haemophilus influenzae C.L. strain; format: functional
[9] = system: Staphylococcus epidermidis; assay: In vitro antimicrobial activity against Staphylococcus epidermidis 222 strain; format: functional
[10] = system: Pseudomonas aeruginosa; assay: In vitro antimicrobial activity against Pseudomonas X239 strain; format: functional
[11] = system: Staphylococcus aureus; assay: In vitro antimicrobial activity against Staphylococcus aureus X1.1 strain; format: functional
[12] = system: Klebsiella; assay: In vitro antimicrobial activity against Klebsiella X26 strain; format: functional
[13] = species: Rattus norvegicus; assay: In vitro plasma protein binding was evaluated using Sprauge-Dawley rat at 20 ug/mL; format: ADME
Procedure, shortened: (§1)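 Binding was measured by ultrafiltration (Centrifree micropartition) in pooled plasma (ICR mouse, Sprague–Dawley rat, rhesus monkey or human) at a drug concentration of 20 μg/mL.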

[14] = species: Homo sapiens; assay: In vitro plasma protein binding was evaluated by using Human plasma at 20 ug/mL; format: ADME; procedure, shortened: as §1
[15] = Tested against penicillin binding protein 2a (PBP2a) enzyme.
[16] = species: Mus musculus; assay: In vitro plasma protein binding was evaluated using ICR mouse at 20 ug/mL; format: ADME; procedure, shortened: as §1
[17] = system: Staphylococcus aureus; assay: Minimum inhibitory concentration against sensitive strain of Staphylococcus aureus 446 in 4% of NaCl; format: functional
[18] = system: Staphylococcus aureus; assay: Minimum inhibitory concentration against heteroresistant strain of Staphylococcus aureus 430 in the absence of NaCl; format: functional
[19] = system: Staphylococcus aureus; assay: Minimum inhibitory concentration against heteroresistant strain of Staphylococcus aureus 430 in 4% of NaCl; format: functional
[20] = system: Staphylococcus aureus; assay: Minimum inhibitory concentration against homoresistant strain of Staphylococcus aureus 447 in 4% of NaCl; format: functional
[21] = system: Staphylococcus aureus; assay: Minimum inhibitory concentration against methicillin-resistant Staphylococcus aureus 430 (MRSA) in vitro using trypticase soy broth (TSB) with 4% NaCl; format: functional
[22] = system: Staphylococcus aureus; assay: Minimum inhibitory concentration against methicillin-resistant Staphylococcus aureus 430 (MRSA) in vitro using trypticase soy broth (TSB); format: functional
[23] = system: Staphylococcus aureus; assay: Minimum inhibitory concentration against homoresistant strain of Staphylococcus aureus 447 in the absence of NaCl; format: functional
[24] = system: Staphylococcus aureus; assay: Minimum inhibitory concentration against sensitive strain of Staphylococcus aureus 446 in the absence of NaCl; format: functional

SMILES	MIC [1] [µg/mL]	MIC [2] [µg/mL]	MIC [3] [µg/mL]	MIC [4] [µg/mL]	MIC [5] [µg/mL]	MIC [6] [µg/mL]	MIC [7] [µg/mL]	MIC [8] [µg/mL]	MIC [9] [µg/mL]	MIC [10] [µg/mL]	MIC [11] [µg/mL]	MIC [12] [µg/mL]	also measured
C[n+]1ccc2sc(SC3=C(C(=O)[O-])N4C(=O)[C@@H]([N-]C(=O)/C(=N/OCCF)c5csc(N)n5)[C@H]4CC3)nc2c1.[Na+]	128	16	32	4	0.25	8	0.15	0.06	2	32	2	0.03	
Nc1nc(/C(=N\OCCF)C(=O)N[C@@H]2C(=O)N3C(C(=O)[O-])=C(Sc4nc5c(N)ncnc5s4)CC[C@H]23)cs1.[Na+]	32	16	64	1	0.25	2	< 0.008	0.03	0.5	> 128	0.125	0.03	
Nc1nc(/C(=N\OCCF)C(=O)N[C@@H]2C(=O)N3C(C(=O)[O-])=C(Sc4nc5ccc([N+](=O)[O-])cc5s4)CC[C@H]23)cs1.[Na+]	2	2	64	1	0.25	0.5	< 0.008	0.03	0.5	> 128	0.06	0.06	Bound [13]: 98.3%; Bound [14]: > 99.2%; IC50 [15]: 0.85 µg/mL; Bound [16]: 96.9%; MIC [17]: 0.25 µg/mL; MIC [18]: 1 µg/mL; MIC [19]: 1 µg/mL; MIC [20]: 1.9 µg/mL; MIC [21]: 1 µg/mL; MIC [22]: 0.5 µg/mL; MIC [23]: 1.9 µg/mL; MIC [24]: 0.25 µg/mL
Nc1nc(/C(=N\OCCF)C(=O)N[C@@H]2C(=O)N3C(C(=O)[O-])=C(Sc4nc5cccnc5s4)CC[C@H]23)cs1.[Na+]	16	8	64	2	0.25	4	< 0.008	0.03	1	> 128	0.25	0.03	
Nc1nc(/C(=N\OCCF)C(=O)N[C@@H]2C(=O)N3C(C(=O)[O-])=C(Sc4nc(-c5cccnc5)cs4)CC[C@H]23)cs1.[Na+]	32	8	64	2	0.25	2	< 0.008	0.015	0.5	> 128	0.25	0.03	
Nc1nc(/C(=N\OCCF)C(=O)N[C@@H]2C(=O)N3C(C(=O)[O-])=C(Sc4nc(-c5ccncc5)cs4)CC[C@H]23)cs1.[Na+]	32	8	> 128	2	0.25	2	< 0.008	0.03	0.5	> 128	0.125	0.03	
Nc1nc(/C(=N\OCCF)C(=O)N[C@@H]2C(=O)N3C(C(=O)[O-])=C(Sc4nc(-c5ccccc5)cs4)CC[C@H]23)cs1.[Na+]	4	4	64	1	0.25	0.5	< 0.008	0.03	0.25	8	0.125	0.015	
Nc1nc(/C(=N\OCCF)C(=O)N[C@@H]2C(=O)N3C(C(=O)[O-])=C(Sc4nc5ccccc5s4)CC[C@H]23)cs1.[Na+]	4	4	128	1	0.25	0.5	< 0.008	0.03	0.25	16	0.125	0.03	IC50 [15]: 3.5 µg/mL; MIC [21]: 1 µg/mL; MIC [22]: 0.5 µg/mL
Cc1cnc(SC2=C(C(=O)[O-])N3C(=O)[C@@H](NC(=O)/C(=N/OCCF)c4csc(N)n4)[C@H]3CC2)s1.[Na+]	128	32	32	2	0.5	4	< 0.008	< 0.008	1	64	0.5	0.03	
